Results from ChEMBL document CHEMBL2040734, “Benzothiazoles: search for anticancer agents” (2012).

Legend:
Format in all cases: functional
[1] = test system: OVCAR-5; experiment: Cytotoxicity against human OVCAR5 cells assessed as cell growth at 1 uM after 48 hrs by sulforhodamine B assay; settings: OVCAR-5, 48 h, read-out: Activity
[2] = test system: SK-MEL-28; experiment: Cytotoxicity against human SK-MEL-28 cells assessed as cell growth at 10 '-5 M after 48 hrs by sulforhodamine B assay; settings: SK-MEL-28, 48 h, read-out: Activity
[3] = test system: A498; experiment: Cytotoxicity against human A498 cells assessed as cell growth at 100 uM after 48 hrs by sulforhodamine B assay; settings: A498, 48 h, read-out: Activity
How it was run: (§1)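 NCI-60 five-dose screen. Cells were grown in RPMI 1640 with 5% FBS and 2 mM L-glutamine and preincubated 24 h. Compound (DMSO stock) was tested at 0.01, 0.1, 1, 10 and 100 µM for 48 h at 37 °C. Cells were fixed in situ with cold TCA (final 10%) and stained with 0.4% SRB. A515 was read, and percent growth was calculated against time-zero and control plates.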

[4] = test system: OVCAR-5; experiment: Growth inhibition of human OVCAR5 cells after 48 hrs by sulforhodamine B assay; settings: OVCAR-5, 48 h
How it was run: (§2)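 Adherent NCI-60 lines were grown in RPMI 1640 with 5% FBS and 2 mM L-glutamine, plated at 5000–40,000 cells/well and preincubated 24 h. They were then exposed to five concentrations (0.01–100 µM, from a DMSO stock) for 48 h at 37 °C, 5% CO2. Cells were fixed with cold TCA (10% final, 60 min, 4 °C) and stained with 0.4% SRB. Dye was solubilized in 10 mM Tris base and A515 read. GI50 was derived from time-zero, control and treated absorbances.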

[5] = test system: DU-145; experiment: Cytotoxicity against human DU145 cells assessed as cell growth at 0.1 uM after 48 hrs by sulforhodamine B assay; settings: DU-145, 48 h, read-out: Activity; how it was run: as §1
[6] = test system: HCT-15; experiment: Cytotoxicity against human HCT15 cells assessed as cell growth at 10 '-5 M after 48 hrs by sulforhodamine B assay; settings: HCT-15, 48 h, read-out: Activity
How it was run: (§3)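 Primary one-dose screen across the NCI 60-line panel at 10 µM. Cells were grown in RPMI 1640 with 5% FBS and 2 mM L-glutamine and held 24 h before drug. Drug was diluted from a DMSO concentrate. Exposure was 48 h at 37 °C, 5% CO2. Cells were fixed with TCA and stained with SRB, with absorbance read at 515 nm. Percent growth was calculated against time-zero and untreated control.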

[7] = test system: HOP-62; experiment: Cytotoxicity against human HOP62 cells assessed as cell growth at 10 '-5 M after 48 hrs by sulforhodamine B assay; settings: HOP-62, 48 h, read-out: Activity; how it was run: as §3
[8] = test system: SF-539; experiment: Growth inhibition of human SF539 cells after 48 hrs by sulforhodamine B assay; settings: SF-539, 48 h; how it was run: as §2
[9] = test system: CAKI-1; experiment: Cytotoxicity against human Caki1 cells assessed as cell growth at 1 uM after 48 hrs by sulforhodamine B assay; settings: CAKI-1, 48 h, read-out: Activity; how it was run: as §1
[10] = test system: SNB-75; experiment: Cytotoxicity against human SNB75 cells assessed as cell growth at 10 '-5 M after 48 hrs by sulforhodamine B assay; settings: SNB-75, 48 h, read-out: Activity
[11] = Cytotoxicity against human Hs 578T cells assessed as cell growth at 0.01 uM after 48 hrs by sulforhodamine B assay; settings: read-out: Activity
How it was run: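 Five-dose NCI panel run at 0.01, 0.1, 1, 10 and 100 µM. Cells were in RPMI 1640 with 5% FBS and 2 mM L-glutamine, seeded at 5000–40,000 cells/well and pre-incubated 24 h. Drug was diluted from a DMSO stock into medium with 50 µg/ml gentamicin. Exposure was 48 h at 37 °C, 5% CO2. Cells were fixed with cold TCA and stained with 0.4% SRB, read at 515 nm. Percent growth came from time-zero, control and test absorbances.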

[12] = test system: IGROV-1; experiment: Cytotoxicity against human IGROV1 cells assessed as cell growth at 100 uM after 48 hrs by sulforhodamine B assay; settings: IGROV-1, 48 h, read-out: Activity
[13] = test system: NCI/ADR-RES; experiment: Cytotoxicity against human NCI/ADR-RES cells assessed as cell growth at 0.1 uM after 48 hrs by sulforhodamine B assay; settings: read-out: Activity
[14] = test system: NCI-H460; experiment: Cytotoxicity against human NCI-H460 cells assessed as cell growth at 10 '-5 M after 48 hrs by sulforhodamine B assay; settings: NCI-H460, 48 h, read-out: Activity
[15] = test system: BT-549; experiment: Cytotoxicity against human BT549 cells assessed as cell growth at 100 uM after 48 hrs by sulforhodamine B assay; settings: BT-549, 48 h, read-out: Activity; how it was run: as §1
[16] = test system: UACC-62; experiment: Cytotoxicity against human UACC62 cells assessed as cell growth at 0.1 uM after 48 hrs by sulforhodamine B assay; settings: UACC-62, 48 h, read-out: Activity
[17] = test system: TK-10; experiment: Growth inhibition of human TK10 cells after 48 hrs by sulforhodamine B assay; settings: TK-10, 48 h; for CC50: read-out: LC50 (the source's name); how it was run: as §2
[18] = test system: MCF7; experiment: Cytotoxicity against human MCF7 cells assessed as cell growth at 0.01 uM after 48 hrs by sulforhodamine B assay; settings: MCF7, 48 h, read-out: Activity
[19] = test system: SK-OV-3; experiment: Cytotoxicity against human SKOV3 cells assessed as cell growth at 1 uM after 48 hrs by sulforhodamine B assay; settings: SK-OV-3, 48 h, read-out: Activity
[20] = test system: OVCAR-8; experiment: Growth inhibition of human OVCAR8 cells after 48 hrs by sulforhodamine B assay; settings: OVCAR-8, 48 h; how it was run: as §2
[21] = test system: CAKI-1; experiment: Cytotoxicity against human Caki1 cells assessed as cell growth at 0.01 uM after 48 hrs by sulforhodamine B assay; settings: CAKI-1, 48 h, read-out: Activity; how it was run: as §1
[22] = test system: ACHN; experiment: Cytotoxicity against human ACHN cells assessed as cell growth at 1 uM after 48 hrs by sulforhodamine B assay; settings: read-out: Activity; how it was run: as §1
[23] = test system: UACC-257; experiment: Cytotoxicity against human UACC257 cells assessed as cell growth at 10 '-5 M after 48 hrs by sulforhodamine B assay; settings: UACC-257, 48 h, read-out: Activity
[24] = test system: NCI-H460; experiment: Cytotoxicity against human NCI-H460 cells assessed as cell growth at 100 uM after 48 hrs by sulforhodamine B assay; settings: NCI-H460, 48 h, read-out: Activity
[25] = test system: SNB-75; experiment: Cytotoxicity against human SNB75 cells assessed as cell growth at 100 uM after 48 hrs by sulforhodamine B assay; settings: SNB-75, 48 h, read-out: Activity
[26] = test system: SR; experiment: Growth inhibition of human SR cells after 48 hrs by sulforhodamine B assay; settings: for CC50: read-out: LC50 (the source's name)
How it was run: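 Leukemia suspension lines were grown in RPMI 1640 with 5% FBS and 2 mM L-glutamine and plated at 5000–40,000 cells/well with 24 h preincubation. They were treated at 0.01, 0.1, 1, 10 and 100 µM (DMSO stock) for 48 h at 37 °C. Settled cells were fixed with 80% TCA (16% final) and stained with 0.4% SRB in 1% acetic acid, then read at 515 nm. GI50 was calculated against time-zero and control wells.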

Structure (SMILES) | growth at 1 µM [1] [%] | growth at 10 µM [2] [%] | growth at 100 µM [3] [%] | GI50 [4] [nM] | LC50 [4] [µM] | TGI [4] [nM] | growth at 0.1 µM [5] [%] | growth at 10 µM [6] [%] | growth at 10 µM [7] [%] | GI50 [8] [µM] | LC50 [8] [µM] | TGI [8] [µM] | growth at 1 µM [9] [%] | growth at 10 µM [10] [%] | growth at 0.01 µM [11] [%] | growth at 100 µM [12] [%] | growth at 0.1 µM [13] [%] | growth at 10 µM [14] [%] | growth at 100 µM [15] [%] | growth at 0.1 µM [16] [%] | also measured
Cc1ccc2nc(Nc3c(C)cccc3C)sc2c1 | 79 | 45.5 | 60 | > 100000 | > 100 | > 100000 | 102 | 19.9 | 45.7 | 66.8 | > 100 | > 100 | 39 | -15.5 | 92 | 33 | 93 | 22.7 | 73 | 85 | GI50 [17]: > 100000 nM; TGI [17]: > 100000 nM; CC50 [17]: > 100 µM; growth at 0.01 µM [18]: 90%; growth at 1 µM [19]: 91%; GI50 [20]: 57.9 µM; TGI [20]: > 100000 nM; CC50 ([20]; read-out: LC50 (the source's name)): > 100 µM; growth at 0.01 µM [21]: 93%; growth at 1 µM [22]: 84%; growth at 10 µM [23]: 56.1%; growth at 100 µM [24]: 51%; growth at 100 µM [25]: 32%; GI50 [26]: 412 nM; TGI [26]: > 100 µM; CC50 [26]: > 100 µM
Clc1cccc(Cl)c1Nc1nc2cccc(Cl)c2s1 | 79 | -48.1 | -92 | 1480 | 5.61 | 2880 | 102 | -42.5 | -38.2 | 1.48 | 6.4 | 3.08 | 18 | -26.9 | 87 | -55 | 87 | -57.9 | -48 | 86 | GI50 [17]: 1160 nM; TGI [17]: 2570 nM; CC50 [17]: 5.67 µM; growth at 0.01 µM [18]: 90%; growth at 1 µM [19]: 86%; GI50 [20]: 1.15 µM; TGI [20]: 2830 nM; growth at 0.01 µM [21]: 92%; growth at 1 µM [22]: 60%; growth at 10 µM [23]: -33.3%; growth at 100 µM [24]: -39%; growth at 100 µM [25]: 4%; GI50 [26]: 1030 nM; TGI [26]: 3.24 µM; CC50 [26]: > 100 µM
